The values below come from ChEMBL document CHEMBL4261576, “Conformationally restricted benzothienoazepine respiratory syncytial virus inhibitors: their synthesis, structural analysis and biological activities” (Medchemcomm, 2018).

For assay [1], the system named is Respiratory syncytial virus. As to the kind of experiment: Antiviral activity against RSV A2 infected in human HEp2 cells assessed as protection against virus-induced cytopathic effect at 0.014 uM after 5 days by resazurin assay relative to control. In kind it is functional. (Damage to the host cells serves as the signal in cytopathic effect assays.)
Assay [2] relates to Respiratory syncytial virus. As to the kind of experiment: Antiviral activity against RSV B Washington infected in human HEp2 cells assessed as protection against virus-induced cytopathic effect after 6 days by resazurin assay. In kind it is functional, organism-based. As to conditions: HEp-2, 144 h. An outline of the steps: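 HEp2 cells seeded at 10^3/well in 5% FBS-DMEM with glutamine and pyruvate one day before infection. RSV B Washington added in serum-free DMEM at final MOI 0.2, with compound added at the same time (0.5% DMSO final). Incubated 6 days at 37°C/5% CO2. Resazurin added for 6 h; fluorescence read at 545 nm ex / 590 nm em. IC50 taken from the concentration-response curve.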

The test system of assay [3] is Respiratory syncytial virus. As to the kind of experiment: Antiviral activity against RSV A2 infected in human HEp2 cells assessed as protection against virus-induced cytopathic effect after 5 days by resazurin assay. As to conditions: A2, HEp-2, 120 h. The assay is classed as functional, organism-based. In outline:
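HEp2 cells seeded at 10^3/well in 5% FBS-DMEM with 2 mM L-glutamine and 1 mM sodium pyruvate one day before infection. RSV A2 added in serum-free DMEM at final MOI 1, with compound added at the same time (final DMSO 0.5%). Incubated 5 days at 37°C/5% CO2. Resazurin then added for 6 h; fluorescence read at 545/590 nm. Percent inhibition per well; IC50 taken from the concentration-response curve.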

In the next assay the target is Vasopressin V1a receptor (Homo sapiens, UniProt P37288). As to the kind of experiment: Displacement of [3H] (Arg8)-vasopressin from human vasopressin V1a receptor expressed in CHO cell membranes after 60 mins. Background: Loss of bound radioactivity is the signal in a displacement assay; it reports binding, not function.
The target of the next assay is Vasopressin V2 receptor (Homo sapiens, UniProt P30518). As to the kind of experiment: Displacement of [3H] (Arg8)-vasopressin from human vasopressin V2 receptor expressed in CHO cell membranes after 60 mins.

Where “and” joins values, the source holds several entries; their conditions need not be identical. Equal entries are not always repeated.

Chain of Vasopressin V1a receptor (P37288 whole entry): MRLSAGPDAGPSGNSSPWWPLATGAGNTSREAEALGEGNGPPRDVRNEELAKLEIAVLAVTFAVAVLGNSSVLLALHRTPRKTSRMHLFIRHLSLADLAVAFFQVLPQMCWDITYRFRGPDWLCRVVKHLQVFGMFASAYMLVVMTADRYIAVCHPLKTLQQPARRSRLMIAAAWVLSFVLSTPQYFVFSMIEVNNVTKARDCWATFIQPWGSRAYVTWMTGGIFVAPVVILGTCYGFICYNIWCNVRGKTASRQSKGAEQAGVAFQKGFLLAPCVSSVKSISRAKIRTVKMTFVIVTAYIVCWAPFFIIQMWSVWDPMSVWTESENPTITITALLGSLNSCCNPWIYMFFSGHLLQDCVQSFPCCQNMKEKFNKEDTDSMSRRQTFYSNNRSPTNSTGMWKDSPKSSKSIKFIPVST
Chain of Vasopressin V2 receptor (P30518 whole entry): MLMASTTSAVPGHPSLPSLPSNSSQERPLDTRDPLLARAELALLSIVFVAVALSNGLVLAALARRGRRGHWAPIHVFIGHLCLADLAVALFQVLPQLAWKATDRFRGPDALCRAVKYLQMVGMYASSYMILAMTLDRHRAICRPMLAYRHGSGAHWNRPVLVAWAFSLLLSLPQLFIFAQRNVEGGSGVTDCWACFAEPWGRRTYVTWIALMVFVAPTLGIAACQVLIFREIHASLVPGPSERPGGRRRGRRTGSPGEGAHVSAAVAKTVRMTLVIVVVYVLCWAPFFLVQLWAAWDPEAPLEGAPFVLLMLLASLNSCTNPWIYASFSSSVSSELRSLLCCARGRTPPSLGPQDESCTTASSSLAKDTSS

What is called IC50 is the concentration at which inhibition is half-maximal. Take `Cc1cnc(N2CC3(CCOCC3)C2)c(C(=O)Nc2ccc(C(=O)N3C[C@@H](C)c4cc(C(=O)Nc5c(C)cccc5F)sc4-c4ccccc43)cc2)c1`: the Activity in assay [1] came out at 40%. Besides, the values for the IC50 in assay [2] and in assay [3] were more than 1370 nM and more than 14 nM, respectively.

The term Ki denotes a measure of affinity in units of concentration, obtained from inhibition or displacement. Read a high Ki as weaker binding. Take `Cc1ccccc1C(=O)Nc1ccc(C(=O)N2CCC(=O)N(C)c3cccc(C)c32)cc1`: the Ki is 70 nM and 620 nM at Vasopressin V1a receptor; 640 nM and 4700 nM on Vasopressin V2 receptor.

With `Cc1cnc(N2CC3(CCOCC3)C2)c(C(=O)Nc2ccc(C(=O)N3C[C@H](C)c4cc(C(=O)Nc5c(C)cccc5F)sc4-c4ccccc43)cc2)c1`, the figures for the IC50 in assay [2] and in assay [3] were 15 nM and 0.51 nM, respectively.

For `Cc1cnc(N2CC3(CCOCC3)C2)c(C(=O)Nc2ccc(C(=O)N3c4ccccc4-c4sc(C(=O)Nc5c(F)cccc5F)cc4C[C@@H]3C)cc2)c1`, the results for the IC50 in assay [2] and in assay [3] were more than 1360 nM and more than 14 nM, respectively.

With `Cc1cnc(N2CC3(CCOCC3)C2)c(C(=O)Nc2ccc(C(=O)N3c4ccccc4-c4sc(C(=O)Nc5c(F)cccc5F)cc4C[C@H]3C)cc2)c1`, the IC50 in assay [2] was 9.2 nM; in assay [3], 0.18 nM.

As to `Cc1cnc(N2CC3(CCOCC3)C2)c(C(=O)Nc2ccc(C(=O)N3CC(C)c4cc(C(=O)Nc5c(C)cccc5F)sc4-c4ccccc43)cc2)c1` (racemic), the half-inhibitory concentration (IC50) was determined as 17 nM in assay [2] and 1.1 nM in assay [3].

For `Cc1cnc(N2CC3(CCOCC3)C2)c(C(=O)Nc2ccc(C(=O)N3c4ccccc4-c4sc(C(=O)Nc5c(F)cccc5F)cc4CC3C)cc2)c1` (racemic), the IC50 in assay [2] is 13 nM; in assay [3] it was 0.45 nM.

As to `Cc1cnc(N2CC3(CCOCC3)C2)c(C(=O)Nc2ccc(C(=O)N3CCc4cc(C(=O)Nc5c(C)cccc5F)sc4-c4ccccc43)cc2)c1` [PC-786], the results for the IC50 in assay [2] and in assay [3] were 7.2 nM and 0.32 nM, respectively.
